This is a sample that favours compounds with a hit; in the whole collection about 2.2% have one here.
NRP1-CendR mod = modulators of CendR peptide binding to NRP-1, primary screen, biochemical, fluorescence polarization, uHTS | Neuropilin-1 (Homo sapiens), O14786 | FAM-RPARPAR peptide binding to NRP-1 | inhibition, % at 25 µM | 360,000 compounds, 0.85% hits | AID 602438, 2012;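 active = inhibition or corrected inhibition above about 18%, plus a signal ratio from 0.5 to 1.5, limit read from the data, passing the limit was not always enough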
V-ATPase pH = regulators of yeast V-ATPase proton pumping, primary screen, pHLuorin cytosolic pH fluorescence; 350,000 compounds, 0.37% hits; S. cerevisiae; AID 504577, 2011; response, % at 10 µM; in the data active = response mostly above about 7.3%, no sharp cut-off; inactive = mostly below about 5.4%; note: actives read high
ARFGAP1 inh = inhibitors of rat ARFGAP1 GAP activity, primary screen, biochemical, fluorescence polarization, GDP tracer. 360,000 compounds, 0.26% hits. AID 651572, 2012. ADP-ribosylation factor GTPase-activating protein 1 (Rattus norvegicus), Q62848. Arfgap1-stimulated ARF1 GTP hydrolysis, GDP FP detection. inhibition, % at 16.5 µM;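 active = inhibition above a per-plate limit, mean inhibition of low control wells plus 3 SD, cut at about 25% in these data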
Target sequence (Q62848 1-136 limits assumed): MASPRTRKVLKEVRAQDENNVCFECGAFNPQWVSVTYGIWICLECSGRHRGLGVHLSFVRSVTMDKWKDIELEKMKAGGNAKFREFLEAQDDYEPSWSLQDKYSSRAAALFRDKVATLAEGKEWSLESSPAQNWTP
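Material: truncated rat Arfgap1 GAP domain; Incubation: compound-enzyme preincubation 20 min, reaction 120 min, detection 60 min, 25 °C; Read-out: percent inhibition of Arfgap1-stimulated GTP hydrolysis; Technique: FP, GDP Alexa 633 tracer displaced from anti-GDP antibody, 620/688 nm; Controls: No-Arfgap1 wells (100%) versus DMSO full-reaction wells (0%); Replication: single well per compound.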
Exocytosis inh = LAMP-1 surface exposure blockers, TALL-104 cells – cell-based, flow cytometry, MLPCN library, primary screen; TALL-104 LAMP-1 surface exposure; cells stimulated with thapsigargin and PMA; inhibition, % at 10 µM; 360,000 compounds, 0.66% hits;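 active = inhibition above about 55%, limit read from the data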
ASAP1 GAP inh = inhibitors of human ASAP1 ArfGAP activity, primary screen, biochemical, fluorescence polarization; Arf-GAP with SH3 domain, ANK repeat and PH domain-containing protein 1 (Homo sapiens), …; ASAP1-stimulated ARF1 GTP hydrolysis, GDP FP detection; inhibition, % at 16.5 µM; 360,000 compounds, 0.19% hits; in the data active = inhibition above about 25%
A number is an active result; - = inactive; . = not tested or not shown.

SMILES	NRP1-CendR mod	V-ATPase pH	ARFGAP1 inh	Exocytosis inh	ASAP1 GAP inh
CCCCNC(=O)c1onc(CSc2ccccn2)c1C(=O)NCCCC	-	-	-	-	-
CN1CCCCC(NC(=O)c2ccccn2)C1=O (configuration not stated)	.	.	-	.	-
Cc1ccc(-n2[nH]c(C)c(/C=N/Nc3ccc([N+](=O)[O-])cc3[N+](=O)[O-])c2=O)cc1C	41.1	-	-	-	-
COc1ccccc1OCC(=O)NNC(=O)CSC(=S)N1CCCC1	24	-	-	-	-
CC1=C(C(=O)Nc2ccccn2)C(c2ccc3c(c2)OCO3)C2=C(CC(C)(C)CC2=O)N1 (configuration not stated)	-	-	-	-	-
Cc1ccccc1NC(=S)NC(=O)COc1ccccc1C	22.1	-	-	-	-
CCOC(=O)[C@@H]1[C@H]2COc3cc(OC)ccc3[C@H]2N2C(=O)N(c3ccc(C(F)(F)F)cc3)C(=O)[C@]12C	-	-	-	-	-
COc1ccc2nc(NC(=O)CN3CCOCC3)sc2c1	21	-	-	-	-
O=C(CN1C(=O)NC2(CCCCC2)C1=O)N1CCN(c2ncccn2)CC1	-	-	-	-	-
CCCCc1cn([C@@H](CCCCNC(=O)OC(C)(C)C)C(=O)N2CCN(C(=O)OC(C)(C)C)CC2)nn1	-	-	-	103	-
O=C(C[C@H]1C/C=C\CC[C@H](Cc2ccc(F)cc2)C(=O)OC[C@H]2CCCN2C1=O)N[C@@H](CO)Cc1ccccc1	-	-	-	-	-
O=C(Nc1ccccc1O)c1ccc(C(=O)c2ccccc2)o1	-	-	-	-	-
c1ccc(-c2nc(C3CCCCC3)c3sccc3n2)cc1	28	-	-	-	-
COC(=O)c1c(NC(=S)NN2CCN(C)CC2)sc2c1CCC(C)C2 (configuration not stated)	-	-	-	64	-
Cc1nc(SCc2ccc(C(=O)O)cc2)nc2c1CCCC2	42	-	-	-	-
O=C(CNC(=O)c1cccc(Br)c1)N/N=C/c1ccc[nH]1	-	-	-	-	-
COc1ccc(C2CC(=O)C(c3ccc(C(C)=O)cc3)=CN2Cc2ccccc2)cc1 (configuration not stated)	.	.	-	.	-
O=C(CSc1nnc(Cn2c(=O)sc3ccccc32)n1CCc1ccccc1)N1CCCC1	-	-	-	-	-
O=C(CN1CCCC1c1cccs1)Nc1cc(S(=O)(=O)N2CCCCC2)ccc1Cl (configuration not stated)	-	-	-	-	-
Cc1cc(C)cc(N=Cc2ccc([N+](=O)[O-])s2)c1	-	112.0	-	-	-
c1ccc(-c2csc3ncnc(NCc4ccccn4)c23)cc1	-	22.2	-	-	-
Cc1cc(=O)[nH]c(Nc2ccc(N(C)C)cc2)n1	-	-	-	-	-
COC(=O)c1cc2c(c3c4cc(OC)ccc4n(S(=O)(=O)c4ccccc4)c13)C(=O)N(C)C2	.	.	-	.	-
O=C(C#Cc1ccccc1)c1ccc([N+](=O)[O-])cc1	-	12	-	79	-
Cc1c(C(=O)N2CCOCC2)c(S(=O)(=O)Nc2cccc(F)c2)c(C)n1C	-	-	-	-	-
SMILES	NRP1-CendR mod	V-ATPase pH	ARFGAP1 inh	Exocytosis inh	ASAP1 GAP inh
CN(C)c1ccc(NC(=O)C[n+]2ccccc2)cc1	-	-	-	56	-
CCCCn1nnnc1NCc1cccc(OC)c1OC	23.2	-	-	-	-
CCOC(=O)c1sc(NC(=O)CSc2n[nH]c(-c3ccncc3)n2)c(C#N)c1C	-	-	-	-	-
O=C(c1ccccc1F)N1CCN(C(=O)C(c2ccccc2)c2ccccc2)CC1	22	-	-	-	-
Cc1ccccc1-n1ncc2c1CC(C)(C)CC2NC(=O)c1ccncc1 (configuration not stated)	44.2	-	-	-	-
O=C(N/N=C/c1ccc(OC(=O)c2ccco2)cc1)c1ccc[n+]([O-])c1	-	-	-	-	-
CCNC(=S)Nc1ccc2c(c1)oc1ccccc12	-	-	-	59.4	-
CCCCCn1c(C)c(CC(=O)Nc2ccc(Oc3cccnc3)c(C)c2)c2ccccc21	.	.	-	.	-
CCN(CC)c1nc(Nc2ccc([N+](=O)[O-])cc2)nc(N(CC)CC)n1	-	-	-	107	-
Cc1ccc(OCCn2cc(C#N)c3ccccc32)cc1	-	-	-	68	-

Source: PubChem
